# Experimental data gathered from unrelated publications.
# Protocols differ between the studies behind these lines.
Structure (SMILES),species,medium,route,dose,time,notes,concentration
Cc1noc(C)c1Cn1cc(N2C(=O)CN(Cc3cccc(O)c3)C2=O)cn1,male Sprague-Dawley rat,plasma,oral,30 mg/kg,2 h,,16.5 ng/mL
CCOC(=O)[C@@]12C[C@@H]1[C@@H](n1ccc3c(NC)nc(C#Cc4ccc(Cl)s4)nc31)[C@H](O)[C@@H]2O,male Sprague-Dawley rat,plasma,oral,10 mg/kg,4 h,,23.5 ng/mL
Cc1ccc(-c2cc(C(F)(F)F)nn2-c2ccc(S(N)(=O)=O)cc2)cc1,male Sprague-Dawley rat,blood,oral,20 mg/kg,8 h,,11.1 µM
CCc1cc(-c2noc(-c3cc(OC)nc(C4CCCC4)c3)n2)cc(C)c1OC[C@@H](O)CO,Wistar rat,plasma,oral,0.3 mg/kg,6 h,single dose,12.7 ng/mL
Cc1noc(C)c1Cn1cc(N2C(=O)N(Cc3cccc(O)c3)C(C)(C)C2=O)cn1,male Sprague-Dawley rat,plasma,oral,100 mg/kg,30 min,single dose,2.6 ng/mL
COc1nc(-c2cc(C)c(N[C@@H](C)c3cc(F)cc(F)c3)nn2)ccc1-n1cnc(C)c1,male Sprague-Dawley rat,CSF,oral,25 mg/kg,4 h,"multiple doses, once daily",76.6 ng/mL
COc1ccc2c(=O)n(C)c(-c3ccccc3)nc2c1,male Sprague-Dawley rat,lung,oral,30 mg/kg,30 min,single dose,27.5 ng/g
COc1cccc(-c2n[nH]c(SCc3ccccn3)n2)c1OC,female Sprague-Dawley rat,plasma,intravenous,1 mg/kg,4.98 min,single dose,4780 ng/mL
